# Source: ChEMBL document CHEMBL1149538, “A high-throughput assay for O-GlcNAc transferase detects primary sequence preferences in peptide substrates” (Bioorg Med Chem Lett, 2007)
# Where a SMILES comes first, the peptide text is derived from it.
# Target: T1, UDP-N-acetylglucosamine--peptide N-acetylglucosaminyltransferase 110 kDa subunit (Homo sapiens) (UniProt O15294)
# T1 sequence (whole entry): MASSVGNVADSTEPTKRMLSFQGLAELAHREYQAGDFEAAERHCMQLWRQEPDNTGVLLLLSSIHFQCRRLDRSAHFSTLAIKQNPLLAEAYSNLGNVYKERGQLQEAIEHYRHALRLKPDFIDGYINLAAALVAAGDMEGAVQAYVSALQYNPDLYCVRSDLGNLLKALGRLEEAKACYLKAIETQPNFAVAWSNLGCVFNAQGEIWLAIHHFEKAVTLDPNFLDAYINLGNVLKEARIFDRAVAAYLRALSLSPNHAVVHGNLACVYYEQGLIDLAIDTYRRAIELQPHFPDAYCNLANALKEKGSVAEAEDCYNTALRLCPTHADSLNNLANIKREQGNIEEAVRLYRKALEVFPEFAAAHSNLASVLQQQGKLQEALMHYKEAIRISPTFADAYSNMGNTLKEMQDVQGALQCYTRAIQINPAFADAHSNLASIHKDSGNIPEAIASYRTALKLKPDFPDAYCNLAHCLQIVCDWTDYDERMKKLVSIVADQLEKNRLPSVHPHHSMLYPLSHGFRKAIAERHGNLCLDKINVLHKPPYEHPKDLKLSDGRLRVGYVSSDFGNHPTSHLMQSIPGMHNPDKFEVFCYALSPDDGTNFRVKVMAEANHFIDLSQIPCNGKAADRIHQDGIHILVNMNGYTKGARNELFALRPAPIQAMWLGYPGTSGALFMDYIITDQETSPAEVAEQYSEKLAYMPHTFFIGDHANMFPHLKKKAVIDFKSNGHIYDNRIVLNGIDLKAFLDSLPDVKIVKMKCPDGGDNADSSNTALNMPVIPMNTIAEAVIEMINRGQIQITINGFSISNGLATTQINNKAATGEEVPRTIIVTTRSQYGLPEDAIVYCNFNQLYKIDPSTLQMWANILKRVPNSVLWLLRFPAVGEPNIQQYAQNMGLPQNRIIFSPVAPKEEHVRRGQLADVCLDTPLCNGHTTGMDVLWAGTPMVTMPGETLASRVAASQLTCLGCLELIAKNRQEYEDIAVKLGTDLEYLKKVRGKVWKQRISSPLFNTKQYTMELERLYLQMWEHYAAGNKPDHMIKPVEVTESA
# Test: Binding affinity to human OGT expressed in Escherichia coli […] cells assessed as alpha-FLAG-HRP activity relative to alpha-A-crystallin peptide by azido-ELISA
# Settings: BL21-DE3
# Method in brief: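 Biotinylated peptides are reacted at saturating levels with Ni-column-purified human OGT from E. coli BL21(DE3), plus UDP-GlcNAz 62.5 μM, MgCl2 12.5 μM and β-mercaptoethanol 1 mM, for 4 h at 37 °C. Reactions are stopped with pH 4.5 sodium acetate and captured on NeutrAvidin. Product is tagged with phosphine-FLAG, detected by anti-FLAG-HRP/TMB at A450, normalized to the parent peptide after Ala-peptide background subtraction. Data are from 3 experiments, each in triplicate.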
row,SMILES,Activity
1,CC[C@H](C)[C@H](NC(=O)[C@@H]1CCCN1C(=O)[C@@H](NC(=O)[C@H](C)N)[C@@H](C)CC)C(=O)N[C@@H](CO)C(=O)N[C@@H](CCCNC(=N)N)C(=O)N[C@@H](CCC(=O)O)C(=O)N[C@@H](CCC(=O)O)C(=O)N[C@@H](CCCCN)C(=O)O (H-AIPISREEK-OH),0.3
2,CC[C@H](C)[C@H](NC(=O)[C@H](C)N)C(=O)N1CCC[C@H]1C(=O)N[C@H](C(=O)N[C@@H](CO)C(=O)N[C@@H](CCCNC(=N)N)C(=O)N[C@@H](C)C(=O)N[C@@H](CCC(=O)O)C(=O)N[C@@H](CCCCN)C(=O)O)C(C)C (H-AIPVSRAEK-OH),5
3,CC[C@H](C)[C@H](NC(=O)[C@H](C)N)C(=O)N1CCC[C@H]1C(=O)N[C@H](C(=O)N[C@@H](CO)C(=O)N[C@@H](CCCNC(=N)N)C(=O)N[C@@H](CCC(=O)O)C(=O)N[C@@H](CCC(=O)O)C(=O)N[C@@H](CCCCN)C(=O)O)C(C)C (H-AIPVSREEK-OH),1
4,CC(C)[C@H](NC(=O)[C@@H]1CCCN1C(=O)[C@@H]1CCCN1C(=O)[C@H](C)N)C(=O)N[C@@H](CO)C(=O)N[C@@H](CCCNC(=N)N)C(=O)N[C@@H](CCC(=O)O)C(=O)N[C@@H](CCC(=O)O)C(=O)N[C@@H](CCCCN)C(=O)O (H-APPVSREEK-OH),0.1
5,CC[C@H](C)[C@H](NC(=O)[C@H](C)N)C(=O)N1CCC[C@H]1C(=O)N1CCC[C@H]1C(=O)N[C@@H](CO)C(=O)N[C@@H](CCCNC(=N)N)C(=O)N[C@@H](CCC(=O)O)C(=O)N[C@@H](CCC(=O)O)C(=O)N[C@@H](CCCCN)C(=O)O (H-AIPPSREEK-OH),0.1
6,CC[C@H](C)[C@H](NC(=O)[C@H](C)N)C(=O)N1CCC[C@H]1C(=O)N[C@H](C(=O)N[C@@H](CO)C(=O)N[C@@H](CCCNC(=N)N)C(=O)N[C@@H](CCC(=O)O)C(=O)N1CCC[C@H]1C(=O)N[C@@H](CCCCN)C(=O)O)C(C)C (H-AIPVSREPK-OH),0.3
7,CC[C@H](C)[C@H](NC(=O)[C@H](C)N)C(=O)N1CCC[C@H]1C(=O)N[C@@H](CCCNC(=N)N)C(=O)N[C@@H](CO)C(=O)N[C@@H](CCCNC(=N)N)C(=O)N[C@@H](CCC(=O)O)C(=O)N[C@@H](CCC(=O)O)C(=O)N[C@@H](CCCCN)C(=O)O (H-AIPRSREEK-OH),0
8,CC[C@H](C)[C@H](NC(=O)[C@H](C)N)C(=O)N1CCC[C@H]1C(=O)N[C@H](C(=O)N[C@@H](CO)C(=O)N[C@@H](CCCNC(=N)N)C(=O)N[C@@H](CCCNC(=N)N)C(=O)N[C@@H](CCC(=O)O)C(=O)N[C@@H](CCCCN)C(=O)O)C(C)C (H-AIPVSRREK-OH),0.6
9,CC[C@H](C)[C@H](NC(=O)[C@H](C)N)C(=O)N1CCC[C@H]1C(=O)N[C@H](C(=O)N[C@@H](CO)C(=O)N[C@@H](C)C(=O)N[C@@H](CCC(=O)O)C(=O)N[C@@H](CCC(=O)O)C(=O)N[C@@H](CCCCN)C(=O)O)C(C)C (H-AIPVSAEEK-OH),0
10,CC[C@H](C)[C@H](N)C(=O)N[C@H](C(=O)N1CCC[C@H]1C(=O)N[C@H](C(=O)N[C@@H](CO)C(=O)N[C@@H](CCCNC(=N)N)C(=O)N[C@@H](CCC(=O)O)C(=O)N[C@@H](CCC(=O)O)C(=O)N[C@@H](CCCCN)C(=O)O)C(C)C)[C@@H](C)CC (H-IIPVSREEK-OH),1.6
11,CC[C@H](C)[C@H](NC(=O)[C@@H](N)CCCNC(=N)N)C(=O)N1CCC[C@H]1C(=O)N[C@H](C(=O)N[C@@H](CO)C(=O)N[C@@H](CCCNC(=N)N)C(=O)N[C@@H](CCC(=O)O)C(=O)N[C@@H](CCC(=O)O)C(=O)N[C@@H](CCCCN)C(=O)O)C(C)C (H-RIPVSREEK-OH),2
12,CC[C@H](C)[C@H](NC(=O)[C@H](CCC(=O)O)NC(=O)[C@H](CCCNC(=N)N)NC(=O)[C@H](CO)NC(=O)[C@@H](NC(=O)[C@@H]1CCCN1C(=O)[C@@H](NC(=O)[C@H](C)N)[C@@H](C)CC)C(C)C)C(=O)N[C@@H](CCCCN)C(=O)O (H-AIPVSREIK-OH),0.1
13,CC[C@H](C)[C@H](NC(=O)[C@H](C)N)C(=O)N1CCC[C@H]1C(=O)N[C@H](C(=O)N[C@@H](CO)C(=O)N1CCC[C@H]1C(=O)N[C@@H](CCC(=O)O)C(=O)N[C@@H](CCC(=O)O)C(=O)N[C@@H](CCCCN)C(=O)O)C(C)C (H-AIPVSPEEK-OH),0
14,CC[C@H](C)[C@H](NC(=O)[C@H](C)N)C(=O)N1CCC[C@H]1C(=O)N[C@@H](C)C(=O)N[C@@H](CO)C(=O)N[C@@H](CCCNC(=N)N)C(=O)N[C@@H](CCC(=O)O)C(=O)N[C@@H](CCC(=O)O)C(=O)N[C@@H](CCCCN)C(=O)O (H-AIPASREEK-OH),0.1
15,CC[C@H](C)[C@H](NC(=O)[C@H](C)N)C(=O)N1CCC[C@H]1C(=O)N[C@H](C(=O)N[C@@H](CO)C(=O)N[C@@H](CCCNC(=N)N)C(=O)N1CCC[C@H]1C(=O)N[C@@H](CCC(=O)O)C(=O)N[C@@H](CCCCN)C(=O)O)C(C)C (H-AIPVSRPEK-OH),4.7
16,CC[C@H](C)[C@H](NC(=O)[C@@H]1CCCN1)C(=O)N1CCC[C@H]1C(=O)N[C@H](C(=O)N[C@@H](CO)C(=O)N[C@@H](CCCNC(=N)N)C(=O)N[C@@H](CCC(=O)O)C(=O)N[C@@H](CCC(=O)O)C(=O)N[C@@H](CCCCN)C(=O)O)C(C)C (H-PIPVSREEK-OH),1.8
17,CC[C@H](C)[C@H](NC(=O)[C@H](C)N)C(=O)N[C@@H](CCCNC(=N)N)C(=O)N[C@H](C(=O)N[C@@H](CO)C(=O)N[C@@H](CCCNC(=N)N)C(=O)N[C@@H](CCC(=O)O)C(=O)N[C@@H](CCC(=O)O)C(=O)N[C@@H](CCCCN)C(=O)O)C(C)C (H-AIRVSREEK-OH),0.2
18,CC(C)[C@H](NC(=O)[C@@H]1CCCN1C(=O)[C@H](CCCNC(=N)N)NC(=O)[C@H](C)N)C(=O)N[C@@H](CO)C(=O)N[C@@H](CCCNC(=N)N)C(=O)N[C@@H](CCC(=O)O)C(=O)N[C@@H](CCC(=O)O)C(=O)N[C@@H](CCCCN)C(=O)O (H-ARPVSREEK-OH),0
19,CC[C@H](C)[C@H](NC(=O)[C@H](C)N)C(=O)N1CCC[C@H]1C(=O)N[C@H](C(=O)N[C@@H](CO)C(=O)N[C@@H](CCC(=O)O)C(=O)N[C@@H](CCC(=O)O)C(=O)N[C@@H](CCC(=O)O)C(=O)N[C@@H](CCCCN)C(=O)O)C(C)C (H-AIPVSEEEK-OH),0
20,CC[C@H](C)[C@H](NC(=O)[C@H](C)N)C(=O)N1CCC[C@H]1C(=O)N[C@H](C(=O)N[C@@H](CO)C(=O)N[C@@H](CCCNC(=N)N)C(=O)N[C@@H](CCC(=O)O)C(=O)N[C@@H](C)C(=O)N[C@@H](CCCCN)C(=O)O)C(C)C (H-AIPVSREAK-OH),0.6
21,CC[C@H](C)[C@H](NC(=O)[C@H](C)N)C(=O)N1CCC[C@H]1C(=O)N[C@@H](CCC(=O)O)C(=O)N[C@@H](CO)C(=O)N[C@@H](CCCNC(=N)N)C(=O)N[C@@H](CCC(=O)O)C(=O)N[C@@H](CCC(=O)O)C(=O)N[C@@H](CCCCN)C(=O)O (H-AIPESREEK-OH),0.2
22,CC[C@H](C)[C@H](NC(=O)[C@H](C)N)C(=O)N1CCC[C@H]1C(=O)N[C@H](C(=O)N[C@@H](CO)C(=O)N[C@@H](CCCNC(=N)N)C(=O)N[C@@H](CCC(=O)O)C(=O)N[C@@H](CCCNC(=N)N)C(=O)N[C@@H](CCCCN)C(=O)O)C(C)C (H-AIPVSRERK-OH),0.2
23,CC(C)[C@H](NC(=O)[C@@H]1CCCN1C(=O)[C@H](CCC(=O)O)NC(=O)[C@H](C)N)C(=O)N[C@@H](CO)C(=O)N[C@@H](CCCNC(=N)N)C(=O)N[C@@H](CCC(=O)O)C(=O)N[C@@H](CCC(=O)O)C(=O)N[C@@H](CCCCN)C(=O)O (H-AEPVSREEK-OH),0.5
24,CC[C@H](C)[C@H](NC(=O)[C@H](C)N)C(=O)N[C@@H](C)C(=O)N[C@H](C(=O)N[C@@H](CO)C(=O)N[C@@H](CCCNC(=N)N)C(=O)N[C@@H](CCC(=O)O)C(=O)N[C@@H](CCC(=O)O)C(=O)N[C@@H](CCCCN)C(=O)O)C(C)C (H-AIAVSREEK-OH),0.1
25,CC[C@H](C)[C@H](NC(=O)[C@@H](N)CCC(=O)O)C(=O)N1CCC[C@H]1C(=O)N[C@H](C(=O)N[C@@H](CO)C(=O)N[C@@H](CCCNC(=N)N)C(=O)N[C@@H](CCC(=O)O)C(=O)N[C@@H](CCC(=O)O)C(=O)N[C@@H](CCCCN)C(=O)O)C(C)C (H-EIPVSREEK-OH),1
26,CC[C@H](C)[C@H](NC(=O)[C@H](C)N)C(=O)N[C@@H](CCC(=O)O)C(=O)N[C@H](C(=O)N[C@@H](CO)C(=O)N[C@@H](CCCNC(=N)N)C(=O)N[C@@H](CCC(=O)O)C(=O)N[C@@H](CCC(=O)O)C(=O)N[C@@H](CCCCN)C(=O)O)C(C)C (H-AIEVSREEK-OH),0
